Reference: ChEMBL document CHEMBL2086225, “Demethylwedelolactone derivatives inhibit invasive growth in vitro and lung metastasis of MDA-MB-231 breast cancer cells in nude mice” (Eur J Med Chem, 2012)
Calls of active or inactive are those of the source.

What was measured:
MDA-MB-231 [1] = assay: Cytotoxicity against human MDA-MB-231 cells at 25 to 100 uM after 24 hrs by MTT assay; type: functional, cell-based
Outline: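 Cells seeded at 5 × 10^4/well, grown 24 h in complete medium, exposed 0–100 µM for 24 h (control 0.2% DMSO). Medium replaced, MTT added for 4 h, formazan dissolved in DMSO, absorbance read at 570 nm.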

MDA-MB-231 [2] = assay: Antimetastatic activity against human MDA-MB-231 cells assessed as inhibition of anchorage-independent colony formation after 21 days by inverted microscopy; type: functional, cell-based
Outline: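 Cells pretreated 0–20 µM for 24 h, then 5 × 10^3 cells suspended in 0.33% agarose with 10% FBS over 0.5% agarose base layer; grown at 37 °C, 5% CO2. Colonies counted after 21 days under inverted microscope at 40×; 3 independent experiments, means ± SD.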

MDA-MB-231 [3] = assay: Antimetastatic activity against human MDA-MB-231 cells assessed as inhibition of wound closure activity up to 20 uM at 12 hrs by scratch motility assay; type: functional, cell-based
MDA-MB-231 [4] = assay: Antiinvasive activity against human MDA-MB-231 cells assessed as F-actin reorganization at 20 uM incubated 24 hrs post-serum starvation measured after 12 hrs by TRITC-conjugated phalloidin staining method; type: functional, cell-based
Outline: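 Cells seeded, serum-starved (0.1%) overnight, then exposed for 12 h in DMEM with 10% FBS. Fixed in 4% paraformaldehyde 10 min, permeabilized with 0.1% Triton X-100 5 min, F-actin stained with TRITC-phalloidin (500 ng/ml) 1 h; imaged by fluorescence microscopy at 100×.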

[5] = target: Focal adhesion kinase 1 (Homo sapiens) (UniProt Q05397); assay: Inhibition of FAK phosphorylation in human MDA-MB-231 cells after 12 hrs by Western blot analysis; type: cell-based
Outline: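 Cells exposed 0–20 µM for 12 h; lysates in RIPA buffer immunoblotted with phospho-FAK, total FAK and β-actin antibodies; HRP secondary, chemiluminescence, densitometry.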

MDA-MB-231 [6] = assay: Antiinvasive activity against human MDA-MB-231 cells pretreated for 12 hrs followed by compound-wash out measured after 12 hrs by Boyden chamber assay; type: functional, cell-based
Outline: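 Cells pretreated 12 h, resuspended in serum-free medium (2 × 10^5 cells/ml) in upper chamber coated with Matrigel diluted 1:25; 10% FBS medium below. After 12 h, non-invaded cells removed; invaded cells methanol-fixed, Giemsa-stained, counted at 200× in 5 random fields per replicate (n = 4), averaged.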

MDA-MB-231 [7] = assay: Downregulation of MMP2 expression in human MDA-MB-231 cells at 5 to 20 uM after 12 hrs by Western blot analysis; type: functional, cell-based
Outline: (§1)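 Cells exposed to 5, 10 or 20 µM for 12 h; lysed in RIPA buffer (pH 7.5) with protease/phosphatase inhibitors. 50–100 µg protein run on SDS-PAGE, transferred to nitrocellulose, probed with phospho-specific and total antibodies (β-actin loading control), HRP secondary, ECL detection, densitometry.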

MDA-MB-231 [8] = assay: Downregulation of MMP9 expression in human MDA-MB-231 cells at 0.5 to 1 uM after 12 hrs by Western blot analysis; type: functional, cell-based
MDA-MB-231 [9] = assay: Upregulation of TIMP1 expression in human MDA-MB-231 cells at 0.5 to 1 uM after 12 hrs by Western blot analysis; type: functional, cell-based
MDA-MB-231 [10] = assay: Upregulation of TIMP2 expression in human MDA-MB-231 cells at 1 to 3.5 uM after 12 hrs by Western blot analysis; type: functional, cell-based
[11] = target: T1, NF-kappa-B inhibitor alpha (Homo sapiens) (UniProt P25963); assay: Inhibition of IkappaBalpha phosphorylation in human MDA-MB-231 cells at 5 to 20 uM after 12 to 24 hrs by Western blot analysis; type: cell-based
T1 sequence (whole entry): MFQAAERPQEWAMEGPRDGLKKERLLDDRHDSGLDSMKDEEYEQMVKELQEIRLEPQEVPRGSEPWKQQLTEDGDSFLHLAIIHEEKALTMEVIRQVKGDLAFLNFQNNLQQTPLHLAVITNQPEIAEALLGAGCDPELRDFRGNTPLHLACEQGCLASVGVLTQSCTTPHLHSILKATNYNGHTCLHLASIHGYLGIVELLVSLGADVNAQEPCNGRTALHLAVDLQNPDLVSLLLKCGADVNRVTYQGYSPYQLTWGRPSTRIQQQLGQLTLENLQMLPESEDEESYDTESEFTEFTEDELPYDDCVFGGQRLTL

[12] = target: T1, NF-kappa-B inhibitor alpha (Homo sapiens); assay: Inhibition of IkappaBalpha phosphorylation in human MDA-MB-231 cells after 12 hrs by Western blot analysis; type: cell-based
Outline: (§2)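 For the time course, cells exposed to 20 µM for various times; for dose response, 5, 10 or 20 µM for 12 h. Lysates immunoblotted with phospho-IκB-α and total IκB-α antibodies, HRP secondary, chemiluminescence detection, densitometry.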

[13] = target: Mitogen-activated protein kinase; ERK1/ERK2 (Homo sapiens) (UniProt P27361+P28482); assay: Inhibition of ERK 1/2 phosphorylation in human MDA-MB-231 cells at 5 to 20 uM after 12 hrs by Western blot analysis; type: cell-based; outline: as §1
SK-HEP1 = assay: Antiinvasive activity against human SKHEP1 cells; type: functional, cell-based
[14] = target: 72 kDa type IV collagenase (Homo sapiens) (UniProt P08253); assay: Inhibition of MMP2 in human MDA-MB-231 cells at 20 uM up to 12 hrs by gelatin-zymogrphy; type: cell-based
Outline: (§3)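 Cells seeded at 4 × 10^5 cells/ml overnight, exposed to 20 µM for 0–12 h. Conditioned media run on 8% SDS-PAGE containing 0.1% gelatin (150 V, 3 h), SDS removed with 2% Triton X-100 washes, gels incubated in 10 mM CaCl2, 40 mM Tris-HCl pH 8.0 for 16 h at 37 °C, Coomassie-stained.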

[15] = target: Matrix metalloproteinase-9 (Homo sapiens) (UniProt P14780); assay: Inhibition of MMP9 in human MDA-MB-231 cells at 20 uM up to 12 hrs by gelatin-zymogrphy; type: cell-based; outline: as §3
MDA-MB-231 [16] = assay: Downregulation of MMP9 expression in human MDA-MB-231 cells at 0.1 to 0.9 uM after 12 hrs by Western blot analysis; type: functional, cell-based
MDA-MB-231 [17] = assay: Upregulation of TIMP1 expression in human MDA-MB-231 cells at 0.2 to 0.8 uM after 12 hrs by Western blot analysis; type: functional, cell-based
MDA-MB-231 [18] = assay: Upregulation of TIMP2 expression in human MDA-MB-231 cells at 1.1 to 3.6 uM after 12 hrs by Western blot analysis; type: functional, cell-based
[19] = target: T1, NF-kappa-B inhibitor alpha (Homo sapiens); assay: Inhibition of IkappaBalpha phosphorylation in human MDA-MB-231 cells at 5 to 20 uM after 3 to 24 hrs by Western blot analysis; type: cell-based; outline: as §2
MDA-MB-231 [20] = assay: Antiinvasive activity against human MDA-MB-231 cells xenografted in athymic nude BALB/c mouse assessed as decrease in lung size at 5 and 20 mg/kg, ip administered 3 times per week starting 1 week prior to xenografting measured after 5 weeks relative to control; type: functional, organism-based; parameters: dose 20 mg/kg
Outline: (§4)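 Female six-week-old BALB/c-nu mice (n = 6/group) dosed i.p. 3 times/week for 5 weeks (100 µl vehicle, or PBS). After 1 week, 1 × 10^6 cells injected into tail vein. Mice euthanized 4 weeks post-injection; lungs photographed, weighed, and H&E/hematoxylin sections examined for tumor cells. Means ± SD; one-way ANOVA with Dunnett's test.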

MDA-MB-231 [21] = assay: Antiinvasive activity against human MDA-MB-231 cells xenografted in athymic nude BALB/c mouse assessed as decrease in lung weight at 5 and 20 mg/kg, ip administered 3 times per week starting 1 week prior to xenografting measured after 5 weeks relative to control; type: functional, organism-based; parameters: dose 20 mg/kg; outline: as §4
MDA-MB-231 [22] = assay: Antiinvasive activity against human MDA-MB-231 cells xenografted in athymic nude BALB/c mouse assessed as decrease in lung metastasis at 5 and 20 mg/kg, ip administered 3 times per week starting 1 week prior to xenografting measured after 5 weeks by hematoxylin-staining relative to control; type: functional, organism-based; parameters: dose 20 mg/kg; outline: as §4
MDA-MB-231 [23] = assay: Downregulation of MMP2 in human MDA-MB-231 cells at 10 uM by Western blot analysis; type: functional, cell-based
Outline: (§5)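 MDA-MB-231 cells in DMEM with 10% FBS at 37 °C were treated for 12 h. Whole-cell lysates were made in RIPA buffer (pH 7.5) at 4 °C, then SDS-PAGE, nitrocellulose transfer, and immunoblotting for MMP-2 and MMP-9, with β-actin as loading control. Detection was by HRP secondary antibody and chemiluminescence. Relative band density was quantified by densitometry.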

MDA-MB-231 [24] = assay: Downregulation of MMP9 in human MDA-MB-231 cells at 10 uM by Western blot analysis; type: functional, cell-based; outline: as §5
MDA-MB-231 [25] = assay: Downregulation of MMP2 in human MDA-MB-231 cells at 50 uM by Western blot analysis; type: functional, cell-based
MDA-MB-231 [26] = assay: Downregulation of MMP9 in human MDA-MB-231 cells at 50 uM by Western blot analysis; type: functional, cell-based

Sequence of Focal adhesion kinase 1 (Homo sapiens) (Q05397 2-1052 limits assumed): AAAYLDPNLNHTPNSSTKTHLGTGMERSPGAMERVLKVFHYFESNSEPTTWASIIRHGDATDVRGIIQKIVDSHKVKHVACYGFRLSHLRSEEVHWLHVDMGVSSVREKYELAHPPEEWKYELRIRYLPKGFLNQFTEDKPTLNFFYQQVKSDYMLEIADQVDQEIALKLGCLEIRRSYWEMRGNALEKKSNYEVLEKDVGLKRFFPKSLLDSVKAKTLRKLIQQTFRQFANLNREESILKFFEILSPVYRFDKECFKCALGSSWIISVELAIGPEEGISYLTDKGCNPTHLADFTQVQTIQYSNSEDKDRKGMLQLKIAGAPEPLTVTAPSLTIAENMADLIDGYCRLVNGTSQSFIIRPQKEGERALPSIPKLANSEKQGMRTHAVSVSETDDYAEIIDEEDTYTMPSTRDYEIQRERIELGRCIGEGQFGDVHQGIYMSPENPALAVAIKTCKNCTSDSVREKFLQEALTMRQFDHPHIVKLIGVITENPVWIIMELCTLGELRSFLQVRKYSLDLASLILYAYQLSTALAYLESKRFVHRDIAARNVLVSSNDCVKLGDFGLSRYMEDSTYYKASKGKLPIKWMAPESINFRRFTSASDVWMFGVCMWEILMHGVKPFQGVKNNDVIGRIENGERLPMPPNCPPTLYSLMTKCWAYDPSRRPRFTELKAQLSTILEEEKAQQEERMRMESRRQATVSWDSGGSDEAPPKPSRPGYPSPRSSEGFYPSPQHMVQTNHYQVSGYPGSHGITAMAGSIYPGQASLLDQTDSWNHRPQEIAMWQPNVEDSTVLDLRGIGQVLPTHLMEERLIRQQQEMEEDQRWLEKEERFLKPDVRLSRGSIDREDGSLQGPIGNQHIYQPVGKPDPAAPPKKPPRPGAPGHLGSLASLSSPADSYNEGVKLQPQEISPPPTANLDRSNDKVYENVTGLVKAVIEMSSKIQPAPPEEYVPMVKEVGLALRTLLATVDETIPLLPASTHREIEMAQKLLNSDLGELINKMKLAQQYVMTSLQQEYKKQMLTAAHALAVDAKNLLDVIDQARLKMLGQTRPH
Sequence of Mitogen-activated protein kinase; ERK1/ERK2 (Homo sapiens) (P27361 whole entry, looked up): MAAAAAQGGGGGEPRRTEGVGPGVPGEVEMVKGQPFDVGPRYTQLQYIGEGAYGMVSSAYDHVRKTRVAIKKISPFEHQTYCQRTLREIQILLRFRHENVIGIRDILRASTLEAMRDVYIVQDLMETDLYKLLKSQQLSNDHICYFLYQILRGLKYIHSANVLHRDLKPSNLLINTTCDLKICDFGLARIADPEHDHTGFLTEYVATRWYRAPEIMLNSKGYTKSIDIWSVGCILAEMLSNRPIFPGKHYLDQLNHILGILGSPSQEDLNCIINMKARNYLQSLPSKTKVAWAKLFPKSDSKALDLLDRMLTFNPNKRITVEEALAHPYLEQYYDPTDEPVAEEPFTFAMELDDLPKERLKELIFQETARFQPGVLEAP
Sequence of Mitogen-activated protein kinase; ERK1/ERK2 (Homo sapiens) (P28482 whole entry, looked up): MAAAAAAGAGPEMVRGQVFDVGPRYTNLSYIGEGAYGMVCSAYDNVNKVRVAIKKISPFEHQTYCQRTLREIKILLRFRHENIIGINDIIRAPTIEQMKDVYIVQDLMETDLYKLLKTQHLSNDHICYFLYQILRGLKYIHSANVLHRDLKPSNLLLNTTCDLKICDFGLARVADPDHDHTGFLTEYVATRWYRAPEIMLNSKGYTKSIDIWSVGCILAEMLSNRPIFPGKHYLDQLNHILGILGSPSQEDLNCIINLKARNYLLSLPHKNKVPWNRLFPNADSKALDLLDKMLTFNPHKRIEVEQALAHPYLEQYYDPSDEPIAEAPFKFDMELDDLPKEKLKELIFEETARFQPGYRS
Sequence of Matrix metalloproteinase-9 (Homo sapiens) (P14780 whole entry): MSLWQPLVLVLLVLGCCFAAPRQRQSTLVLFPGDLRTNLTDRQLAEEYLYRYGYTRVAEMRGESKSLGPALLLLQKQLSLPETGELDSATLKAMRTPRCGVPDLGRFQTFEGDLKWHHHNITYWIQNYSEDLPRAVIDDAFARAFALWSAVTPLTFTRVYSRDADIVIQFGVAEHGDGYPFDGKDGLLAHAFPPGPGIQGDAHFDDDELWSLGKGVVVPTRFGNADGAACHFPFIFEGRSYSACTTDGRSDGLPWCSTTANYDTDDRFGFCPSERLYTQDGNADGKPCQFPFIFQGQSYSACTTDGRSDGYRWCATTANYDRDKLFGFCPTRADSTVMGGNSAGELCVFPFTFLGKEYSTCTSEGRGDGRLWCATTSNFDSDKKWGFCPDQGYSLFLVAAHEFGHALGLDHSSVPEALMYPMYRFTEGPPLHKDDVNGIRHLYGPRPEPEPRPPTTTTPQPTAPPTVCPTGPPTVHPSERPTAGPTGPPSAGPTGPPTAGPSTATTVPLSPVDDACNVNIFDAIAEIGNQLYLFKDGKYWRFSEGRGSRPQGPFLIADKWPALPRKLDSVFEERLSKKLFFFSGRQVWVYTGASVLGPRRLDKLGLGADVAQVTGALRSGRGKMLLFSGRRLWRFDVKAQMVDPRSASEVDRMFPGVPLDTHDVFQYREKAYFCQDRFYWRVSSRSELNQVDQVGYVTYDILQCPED
Sequence of 72 kDa type IV collagenase (Homo sapiens) (P08253 110-660 limits assumed): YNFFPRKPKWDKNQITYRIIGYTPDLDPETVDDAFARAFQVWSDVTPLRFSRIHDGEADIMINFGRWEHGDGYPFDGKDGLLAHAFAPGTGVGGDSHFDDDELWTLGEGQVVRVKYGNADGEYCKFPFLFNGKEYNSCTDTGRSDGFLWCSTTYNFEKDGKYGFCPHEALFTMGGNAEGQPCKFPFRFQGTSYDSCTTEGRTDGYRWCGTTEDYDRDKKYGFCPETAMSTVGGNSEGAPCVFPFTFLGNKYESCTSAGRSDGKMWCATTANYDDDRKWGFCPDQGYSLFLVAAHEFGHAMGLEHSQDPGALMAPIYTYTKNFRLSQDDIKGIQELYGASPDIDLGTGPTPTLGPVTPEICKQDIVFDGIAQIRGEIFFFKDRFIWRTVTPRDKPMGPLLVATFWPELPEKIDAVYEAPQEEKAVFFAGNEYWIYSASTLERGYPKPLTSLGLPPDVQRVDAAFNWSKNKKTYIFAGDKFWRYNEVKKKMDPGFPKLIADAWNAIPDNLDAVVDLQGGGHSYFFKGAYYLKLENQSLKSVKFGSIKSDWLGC

COc1cc(O)c2c(c1)oc(=O)c1c3cc(O)c(O)cc3oc21
active: Activity (MDA-MB-231 [1]) | inhibition (MDA-MB-231 [2]) Dose-dependent effect | inhibition (MDA-MB-231 [3]) | Activity (MDA-MB-231 [4]) | inhibition [5] Dose-dependent effect | Activity (MDA-MB-231 [6]) Dose-dependent effect | Activity (MDA-MB-231 [7]) | Activity (MDA-MB-231 [8]) | Activity (MDA-MB-231 [9]) | Activity (MDA-MB-231 [10]) | inhibition [11] | inhibition [12] Dose-dependent effect | inhibition [13] | Activity (SK-HEP1)

O=c1oc2cc(O)cc(O)c2c2oc3cc(O)c(O)cc3c12
active: Activity (MDA-MB-231 [1]) | inhibition (MDA-MB-231 [2]) Dose-dependent effect | inhibition (MDA-MB-231 [3]) | Activity (MDA-MB-231 [4]) | inhibition [5] Dose-dependent effect | Activity (MDA-MB-231 [6]) Dose-dependent effect | inhibition [14] | inhibition [15] | Activity (MDA-MB-231 [7]) | Activity (MDA-MB-231 [16]) | Activity (MDA-MB-231 [17]) | Activity (MDA-MB-231 [18]) | inhibition [19] | inhibition [12] Dose-dependent effect | inhibition [13] | Activity (MDA-MB-231 [20]) | Activity (MDA-MB-231 [21]) | Activity (MDA-MB-231 [22]) | Activity (SK-HEP1)

S=C(S)N1CCCC1
active: Activity (MDA-MB-231 [23]) | Activity (MDA-MB-231 [24])

COc1cccc(-c2cc(=O)c3ccccc3o2)c1N
active: Activity (MDA-MB-231 [25]) | Activity (MDA-MB-231 [26])
